The source of these data is ChEMBL document CHEMBL1122671, “Anticonvulsant activity of some 4-aminobenzamides” (J Med Chem, 1984).

One may read the TD50 as the dose at which the toxic effect under study appears in half of the subjects. Read a low TD50 as harm at a small dose.

A short description of data set [1]: (§1) Evaluation of neurologic deficit by rotarod procedure in mice. In kind it is ADME, organism-based. As to conditions: mouse, in vivo. The essentials: (§2)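 Male Carworth Farms number-one mice were dosed ip (30% PEG 400 vehicle) and placed on a 1-in. knurled plastic rod rotating at 6 rpm. Neurotoxicity meant failure to stay on the rod for 1 min. TD50 was determined graphically.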
Background: The rotarod test checks motor coordination on a turning rod.

Data set [2] concerns Mus musculus. In words: Anticonvulsant activity against MES (maximal electroshock) induced seizure in mice at 4 hr; f = No activity at 100 mg/kg. Also noted: dose 100 mg/kg. The class given is functional, organism-based. In outline: (§3)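 Male Carworth Farms number-one mice received the compound ip in 30% polyethylene glycol 400. Doses were 30, 100 and 300 mg/kg, with 600 mg/kg in some cases. Maximal electroshock seizure protection was scored at 30 min and 4 h after dosing. Activity is coded by the lowest effective dose.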
(In general: In the maximal electroshock model the usual endpoint is tonic extension of the hind limbs.)

For data set [3], the system named is Mus musculus. In words: Anticonvulsant activity against scMet (subcutaneous metrazole) induced seizure in mice at 4 hr; f = No activity at 100 mg/kg. Also noted: dose 100 mg/kg. The class given is functional, organism-based.
Data set [4] can be described thus: Protective index (PI) which is defined as the ratio of TD50 to the ED50 (MES). In kind it is functional. The essentials: (§4)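 Both values come from ip dosing in 30% PEG 400 to male Carworth Farms number-one mice and were derived by the graphical method.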
Data set [5] deals with Mus musculus. In words: Anticonvulsant activity against MES (maximal electroshock) induced seizure in mice at 30 min; +++ = Activity at 100 mg/kg. In kind it is functional, organism-based. More on the design: dose 100 mg/kg. In outline:
as §3

In data set [6] the test system is Mus musculus. In words: Evaluated for toxicity by using rotarod test in mice at 4 hr; f = No activity at 100 mg/kg. More on the design: dose 100 mg/kg. The class given is organism-based. Particulars: in vivo. The essentials: (§5)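 Neurotoxicity in male Carworth Farms number-one mice dosed ip in 30% PEG 400 at 30, 100, 300 and sometimes 600 mg/kg, tested 30 min or 4 h later. Mice placed on a 1-in. knurled rod rotating at 6 rpm; toxicity means failure to stay on the rod for 1 min. Scored by the lowest toxic dose; footnotes record loss of righting reflex or lethality.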

Data set [7] relates to Mus musculus. In words: Anticonvulsant activity against scMet (subcutaneous metrazole) induced seizure in mice at 30 min; +++ = Indicates activity at 100 mg/kg. The class given is functional, organism-based. More on the design: dose 100 mg/kg.
For data set [8], the system named is Mus musculus. The experiment in a line: Evaluated for toxicity by using rotarod test at in mice 30 min; +++ = Indicates activity at 100 mg/kg. The class given is organism-based. Also noted: dose 100 mg/kg. As to conditions: in vivo, 0.5 h. In outline: as §5
Data set [9] is described as follows: Protective index (PI) which is defined as the ratio of TD50 to the ED50 (ScMet). The class given is functional. The essentials:
as §4

Data set [10] relates to Mus musculus. The experiment in a line: Anticonvulsant activity against scMet (subcutaneous metrazole) induced seizure in mice at 30 min; ++ = Activity at 300 mg/kg. In kind it is functional, organism-based. Also noted: dose 300 mg/kg.
Data set [11] relates to Mus musculus. In words: Evaluated for toxicity by using rotarod test in mice at 4 hr; + = Activity at 600 mg/kg. The class given is organism-based. More on the design: dose 600 mg/kg. Particulars: in vivo. The essentials: as §5
Data set [12] relates to Mus musculus. In words: Anticonvulsant activity against scMet (subcutaneous metrazole) induced seizure in mice at 4 hr; + = Activity at 600 mg/kg. In kind it is functional, organism-based. More on the design: dose 600 mg/kg.
Data set [13] deals with Mus musculus. The experiment in a line: Evaluated for toxicity by using rotarod test at in mice 30 min; + = Activity at 600 mg/kg. Also noted: dose 600 mg/kg. Particulars: in vivo, 0.5 h. The class given is organism-based. The essentials: as §5
The subject of data set [14] is Mus musculus. The experiment in a line: Anticonvulsant activity against MES (maximal electroshock) induced seizure in mice at 30 min; ++ = Activity at 300 mg/kg. Also noted: dose 300 mg/kg. In kind it is functional, organism-based. The essentials:
as §3

For data set [15], the system named is Mus musculus. The experiment in a line: Anticonvulsant activity against MES (maximal electroshock) induced seizure in mice at 4 hr; ++ = Activity at 300 mg/kg. The class given is functional, organism-based. Also noted: dose 300 mg/kg. In outline:
as §3

Data set [16] has as its system Mus musculus. The experiment in a line: Anticonvulsant activity against MES (maximal electroshock) induced seizure in mice at 30 min; + indicates activity at 600 mg/kg. The class given is functional, organism-based. More on the design: dose 600 mg/kg. The essentials: (§6)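 Male Carworth Farms number-one mice; compounds in 30% polyethylene glycol 400, given ip at 30, 100 and 300 mg/kg, some also at 600 mg/kg. Maximal electroshock challenge at 30 min or 4 h after dosing. Scored by the lowest dose giving protection (++++ 30, +++ 100, ++ 300, + 600 mg/kg; - none at 600).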

Data set [17] concerns Mus musculus. In words: Evaluated for toxicity by using rotarod test at in mice 30 min; ++ indicates activity at 300 mg/kg. In kind it is organism-based. More on the design: dose 300 mg/kg. Particulars: in vivo, 0.5 h. In outline: as §5
Data set [18] concerns Mus musculus. In words: Anticonvulsant activity against scMet (subcutaneous metrazole) induced seizure in mice at 30 min; ++ indicates activity at 300 mg/kg. In kind it is functional, organism-based. Also noted: dose 300 mg/kg.
Data set [19] concerns Mus musculus. The experiment in a line: Anticonvulsant activity against scMet (subcutaneous metrazole) induced seizure in mice at 4 hr; ++ indicates activity at 300 mg/kg. The class given is functional, organism-based. Also noted: dose 300 mg/kg.
Data set [20] deals with Mus musculus. In words: Evaluated for toxicity by using rotarod test in mice at 4 hr; ++ indicates activity at 300 mg/kg. In kind it is organism-based. Particulars: in vivo. Also noted: dose 300 mg/kg. The essentials:
as §5

The test system of data set [21] is Mus musculus. In words: Anticonvulsant activity against MES (maximal electroshock) induced seizure in mice at 4 hr; Activity at 300 mg/kg. The class given is functional, organism-based. Also noted: dose 300 mg/kg. The essentials: as §3
For data set [22], the species on record is Mus musculus. Described as §1. The class given is functional. In outline: as §2
The test system of data set [23] is Mus musculus. The experiment in a line: Evaluated for toxicity by using rotarod test in mice at 30 min; + = Activity at 600 mg/kg. In kind it is organism-based. Also noted: dose 600 mg/kg. Particulars: in vivo, 0.5 h. The essentials: as §5
In data set [24] the test system is Mus musculus. The experiment in a line: Anticonvulsant activity against scMet (subcutaneous metrazole) induced seizure in mice at 30 min; + = Activity at 600 mg/kg. The class given is functional, organism-based. Also noted: dose 600 mg/kg.
Data set [25] relates to Mus musculus. In words: Anticonvulsant activity against MES (maximal electroshock) induced seizure in mice at 4 hr; + indicates activity at 600 mg/kg. In kind it is functional, organism-based. More on the design: dose 600 mg/kg. The essentials: as §6
The subject of data set [26] is Mus musculus. The experiment in a line: Evaluated for toxicity by using rotarod test in mice at 4 hr; - indicates no activity at 600 mg/kg. As to conditions: in vivo. Also noted: dose 600 mg/kg. In kind it is organism-based. The essentials:
as §5

Data set [27] concerns Mus musculus. The experiment in a line: Evaluated for toxicity by using rotarod test at in mice 30 min; - indicates no activity at 600 mg/kg. The class given is organism-based. More on the design: dose 600 mg/kg. Particulars: in vivo, 0.5 h. In outline:
as §5

The subject of data set [28] is Mus musculus. In words: Anticonvulsant activity against scMet (subcutaneous metrazole) induced seizure in mice at 30 min; + indicates activity at 600 mg/kg. In kind it is functional, organism-based. Also noted: dose 600 mg/kg. In outline: (§7)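 Male Carworth Farms number-one mice dosed ip (30% PEG 400) at 30, 100, 300 and in some cases 600 mg/kg. Pentylenetetrazole 85 mg/kg given sc as a 0.5% solution in the posterior midline, at 30 min or 4 h. Protection means no clonic spasm of at least 5 s within 30 min. Scored by the lowest protective dose.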

Data set [29] relates to Mus musculus. In words: Anticonvulsant activity against scMet (subcutaneous metrazole) induced seizure in mice at 4 hr; - indicates no activity at 600 mg/kg. More on the design: dose 600 mg/kg. In kind it is functional, organism-based. In outline: as §7

Compound `CCCCCNC(=O)c1ccc(N)cc1` came in with a TD50 in data set [1] of 68.5 mg/kg. Besides, the Activity result is “No activity” in data set [2], “No activity” in [3], “Activity at 100 mg/kg” in data set [5] and “Activity at 100 mg/kg” in data set [7]. Also, the PI in [4] amounted to 1.6; in [9] it was 1.2. Further, the Toxicity entry in [6] is reported as “No activity”; in data set [8] it was “activity at 100 mg/kg”.
Take `Nc1ccc(C(=O)NCCc2ccccc2)cc1`: the Activity result in data set [10], in data set [12], in data set [14] and in [15] was “Activity at 300 mg/kg” each time. For the same compound, the Toxicity result in data set [11] and in [13] was “Activity at 600 mg/kg” in each case.
For `CC(CNC(=O)c1ccc(N)cc1)c1ccccc1` (centres undefined), the Activity entry in [16], in [18], in data set [19] and in data set [21] was “activity at 300 mg/kg” in each case. Moreover, the Toxicity result in [17] and in [20] was “activity at 300 mg/kg” each time.
`CCC1(c2ccccc2)C(=O)NC(=O)NC1=O` [PHENOBARBITAL] had a TD50 in data set [22] of 69 mg/kg.
Regarding `CCNC(=O)c1ccc(N)cc1`, the Toxicity entry in [11] and in data set [23] was “Activity at 600 mg/kg” in each case. For the same compound, the Activity entry in [12], in data set [24], in data set [5] and in data set [15] was “Activity at 100 mg/kg” each time.
As for `CC(Cc1ccccc1)NC(=O)c1ccc(N)cc1` (centres undefined), the Activity result in data set [25] was “activity at 600 mg/kg”; in [16], “activity at 600 mg/kg”; in [28] it was “activity at 600 mg/kg”; in data set [29], “Not toxic”. The Toxicity result in [26] and in data set [27] was “Not toxic” in each case.
